Screening data as filed in PubChem BioAssay.
Shown are actives, neighbours in structure and some others; about 2.2% of the full set was active somewhere.
HNF4A DNA FP – change in binding of human HNF4 alpha to DNA; P41235; HNF4a-FITC DNA binding, fluorescence polarization, 1 h; activity change, % at 10 µM; 0.3% of 360,000 active; in the data active = activity change above about 30%, passing the limit was not always enough
CSN inh – inhibitors of human CSN-mediated cullin deneddylation; Q92905; Purified CSN, SCF-Nedd8-OG deneddylation, fluorescence polarization; inhibition, % at 12.5 µM; 0.38% of 360,000 active;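 active = pattern-corrected inhibition above about 35%, with an unprinted fluorescence ratio check between 0.5 and 1.5, limit read from the data, passing the limit was not always enough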;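 note: 0% = enzyme with substrate and 100% = substrate without enzyme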
Target sequence (Q92905 whole entry, looked up, one chain of several): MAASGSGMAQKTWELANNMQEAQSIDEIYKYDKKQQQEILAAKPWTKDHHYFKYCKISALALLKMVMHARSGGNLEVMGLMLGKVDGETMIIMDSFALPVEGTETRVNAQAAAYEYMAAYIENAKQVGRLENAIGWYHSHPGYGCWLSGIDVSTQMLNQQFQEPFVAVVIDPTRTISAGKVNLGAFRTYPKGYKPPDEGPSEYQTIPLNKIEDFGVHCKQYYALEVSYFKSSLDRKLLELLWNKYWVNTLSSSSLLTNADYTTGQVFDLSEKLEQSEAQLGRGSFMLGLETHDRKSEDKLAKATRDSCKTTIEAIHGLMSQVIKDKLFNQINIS
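Assay system: purified human Csn5 enzyme expressed in HEK293T cells; Input: 0.24 nM Csn5 enzyme, final concentration; Reagent: 10 nM SCFSkp2-Nedd8OG; Compound dosing: 12.5 µM single point; Times: reaction 90 min, room temperature; Technique: fluorescence polarization readout.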
Granule exo inh – lytic granule exocytosis inhibition | TALL-104 LAMP-1 surface exposure, flow cytometry; cells stimulated with thapsigargin and PMA | 0.66% of 360,000 active | inhibition, % at 10 µM;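 active = inhibition above about 55%, limit read from the data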
Myeloid diff 2 – promotes myeloid progenitor differentiation; ER-HoxA9 myeloid progenitors, lysozyme-GFP differentiation, flow cytometry; 1% of 360,000 active; calls only at 10 µM;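 active = normalized GFP-positive differentiation at or above the plate's own cutoff, the solvent-only control mean plus 3 SD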;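 note: cells exposed to compound for four days before flow analysis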
Starred values were filed as active, the others as inactive; i = inactive; ? = inconclusive; . = no result given; + = active, no number.

SMILES | HNF4A DNA FP | CSN inh | Granule exo inh | Myeloid diff 2
O=C(CCC(=O)n1ncc2ccccc21)N1CCCCC1 | 3 | -1 | -2 | +
COC(C(=O)Nc1cccc(F)c1)c1ccccc1 (centres undefined) | -2 | -1 | 0 | +
CCOC(=O)C1=CNS(=O)(=O)NC1c1ccc(C[C@H](NC(=O)CNC(=O)CCc2ccccc2)C(N)=O)cc1 (some centres undefined) | 0 | -2 | 3 | i
COc1ccc(OCC(=O)N/N=C/c2cccn2-c2cccc(C(=O)O)c2)cc1 | -13 | 22 | -2 | i
Cc1cc(C)c(O)c(-c2cc(C(=O)NCCc3ccc(S(N)(=O)=O)cc3)[nH]n2)c1 | -1 | -2 | 63* | i
CS(=O)(=O)Nc1cccc(C2=NN(S(C)(=O)=O)C(c3ccc4c(c3)OCO4)C2)c1 (centres undefined) | 36* | -4 | -6 | i
CCc1sc(C(=O)NNC(=O)c2cncc(Br)c2)cc1C | -2 | -2 | 9 | i
COc1ccccc1NC(=O)CCC(=O)Nc1ccccc1OC | 3 | -3 | -3 | i
COc1ccc(C2=NOC(Cn3nc(-c4ccccc4)cc3C(=O)NCc3ccc(C)cc3)C2)cc1 (centres undefined) | 8 | 35* | -6 | i
C=CCn1c(=O)/c(=C/c2ccc(O)cc2)s/c1=C(/C#N)c1nnc2n1CCCCC2 | 80* | 97* | -5 | i
O=C(OCc1ccccc1)N1CCC2CC1c1c(Cl)cccc12 (centres undefined) | -1 | 4 | -5 | i
CC(C)C[C@@H](CNCC(=O)[C@H](Cc1c[nH]c2ccccc12)NC(=O)c1[nH]cnc1C(=O)N[C@@H](C)CN)NC(=O)c1nc[nH]c1C(=O)N[C@@H](C)C(=O)O | 2 | 0 | -1 | i
COc1ccccc1-c1csc(Nc2ccc(Oc3ccccc3)cc2)n1 | -1 | 5 | -6 | i
CCOC(=O)C1=CCC2C(=O)N(CC)C(=O)C12 (centres undefined) | 0 | 2 | -2 | i
COc1ccc(Cl)cc1S(=O)(=O)N1CCN(Cc2ccc3c(c2)OCO3)CC1 | -3 | 0 | 0 | i
Cc1[nH]c2ccccc2c1/C=C/c1cc[n+](C)cc1 | 144 | 130 | 1 | +
CCOc1ccc(/C=C(\C#N)C(=O)Nc2cccnc2)cc1 | 2 | -8 | -1 | i
O=C1/C(=C/c2cccnc2)SC(=S)N1Cc1ccco1 | 7 | 6 | 4 | i
Cc1cc(C)nc(/N=c2/ssnc2Cl)c1 | 0 | 7 | 82* | i
O=C(Nc1ccc(F)cc1)c1ccc2ncsc2c1 | -1 | 3 | -10 | i
Cc1cccc(N2C(N)=NC(N)=NC23CCCCC3)c1 | -1 | -4 | 3 | +
CCCC(=O)OC(C(=O)Nc1cc(C(F)(F)F)ccc1Cl)c1ccccc1 (centres undefined) | 1 | -3 | -2 | i
O=C(CCNC(=O)c1ccc([N+](=O)[O-])cc1)Nc1ccccc1N1CCCCC1 | 2 | 0 | 4 | i
Cc1ccc(C(=O)N2CCCC(CCC(=O)NCc3ccc(F)c(F)c3)C2)cn1 (centres undefined) | 2 | -2 | -6 | ?
COc1ccccc1C(CNC(=O)C1CC(=O)N(Cc2ccccc2)C1)N1CCCC1 (centres undefined) | -2 | 7 | 4 | i
SMILES | HNF4A DNA FP | CSN inh | Granule exo inh | Myeloid diff 2
O=C(O)c1cccc(S(=O)(=O)Nc2ccccc2C(=O)NCCc2ccccc2)c1 | 6 | -4 | -1 | +
C=CCOc1ccc(CNC(C)(C)C)cc1OC | 51* | -4 | 1 | i
O=C(CCSc1ccccc1)NNC(=O)c1ccccc1F | -5 | -3 | -1 | i
COc1ccc(Cl)cc1NC(=O)CSc1nc(NS(=O)(=O)c2ccc(C)cc2)cc(=O)[nH]1 | 2 | -1 | 40 | +
O=C(CCN1C(=O)/C(=C/c2ccccc2)SC1=S)NCCCN1CCOCC1 | 1 | 4 | -3 | i
CN(C)C1=NCCN1CCC1CCCCC1 | -3 | 4 | 0 | i
CC(=O)c1c(C)[nH]c(C(=O)COC(=O)c2ccc3c(=O)n4c(nc3c2)CCC4)c1C | 1 | -11 | 3 | i
Cc1cc(NC(=O)CN2C(=O)NC(CC(C)C)C2=O)ccc1Br (centres undefined) | 0 | 0 | -3 | i
Cc1cc(NCC2CCCCC2)nc2ccccc12 | 3 | 2 | 20 | +
O=C(Nc1ccc(F)cc1)C1CCN(S(=O)(=O)c2ccc3[nH]c(=O)oc3c2)CC1 | 1 | 0 | 8 | i
O=C(NCc1ccccc1Cl)C1CCCN(c2ncnc3c2nc2n3CCCCC2)C1 (centres undefined) | 1 | -7 | -3 | +
COC(=O)[C@@]12CCCCN1[C@H](c1ccc(-c3ccc(OC)cc3)cc1)[C@H]1C(=O)N(C)C(=O)[C@H]12 | -3 | -6 | -2 | +
